The values below come from ChEMBL document CHEMBL1122917, “Vinblastin-23-oyl amino acid derivatives: chemistry, physicochemical data, toxicity, and antitumor activities against P388 and L1210 leukemias” (J Med Chem, 1985).

Assay type in all cases: functional
The subject of assay [1] is Mus musculus. Briefly: Percent increase in life span at dose 7 mg/kg/day in 10 mice implanted with P388 leukemia cell line. An outline of the steps:
(§1)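 Female DBA2 mice inoculated iv on day 0 with 10^4 P388 cells; single iv treatment on day 1 with drug as sulfate salt in physiological saline. Survival followed; %ILS from all deaths and survivors as (T/C × 100) − 100, maximal MST 30 days; survivors counted on days 30 and 60. Most experiments confirmed three times.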

The subject of assay [2] is Mus musculus. Briefly: Number of survivors on 60th day at dose 4 mg/kg/day in 10 mice implanted with P388 leukemia cell line.
Assay [3] concerns Mus musculus. Description: Number of survivors on 60th day at dose 14 mg/kg/day in 10 mice implanted with P388 leukemia cell line.
Assay [4] relates to Mus musculus. Briefly: Percent increase in life span at dose 5 mg/kg/day in 10 mice implanted with P388 leukemia cell line. An outline of the steps: as §1
The subject of assay [5] is Mus musculus. Description: Percent increase in life span at dose 14 mg/kg/day in 10 mice implanted with P388 leukemia cell line. Summed up: as §1
Assay [6] relates to Mus musculus. Description: Number of survivors on 60th day at dose 5 mg/kg/day in 10 mice implanted with P388 leukemia cell line.
The subject of assay [7] is Mus musculus. Briefly: Percent increase in life span at dose 4 mg/kg/day in 10 mice implanted with P388 leukemia cell line. The note with it: Mus musculus, P388. Summed up:
as §1

Assay [8] has as its system Mus musculus. Description: Number of survivors on 30th day at dose 17.5 mg/kg/day in 9 mice implanted with P388 leukemia cell line.
Assay [9] relates to Mus musculus. Briefly: Percent increase in life span at dose 12.5 mg/kg/day in 10 mice implanted with P388 leukemia cell line. Summed up: as §1
In assay [10] the test system is Mus musculus. Description: Number of survivors on 60th day at dose 15 mg/kg/day in 10 mice implanted with P388 leukemia cell line.
The test system of assay [11] is Mus musculus. Description: Number of survivors on 30th day at dose 12.5 mg/kg/day in 10 mice implanted with P388 leukemia cell line.
In assay [12] the test system is Mus musculus. Briefly: Number of survivors on 30th day at dose 15 mg/kg/day in 10 mice implanted with P388 leukemia cell line.
Assay [13] has as its system Mus musculus. Description: Number of survivors on 60th day at dose 7 mg/kg/day in 10 mice implanted with P388 leukemia cell line. Summed up:
as §1

The subject of assay [14] is Mus musculus. Briefly: Number of survivors on 30th day at dose 14 mg/kg/day in 10 mice implanted with P388 leukemia cell line.
For assay [15], the system named is Mus musculus. Description: Number of survivors on 30th day at dose 10 mg/kg/day in 10 mice implanted with P388 leukemia cell line.
Assay [16] has as its system Mus musculus. Briefly: Number of survivors on 60th day at dose 10 mg/kg/day in 10 mice implanted with P388 leukemia cell line.
Assay [17] concerns Mus musculus. Description: Percent increase in life span of DBA2 mice after inoculation with L1210 leukemia intravenously at a dose of 15 mg/kg per day. The note with it: route intravenous.
For assay [18], the system named is Mus musculus. Description: Percent increase in life span at dose 17.5 mg/kg/day in 10 mice implanted with P388 leukemia cell line.
Assay [19] concerns Mus musculus. Description: Number of survivors on 30th day at dose 4 mg/kg/day in 10 mice implanted with P388 leukemia cell line.
Assay [20] has as its system Mus musculus. Description: Number of survivors on 30th day at dose 7 mg/kg/day in 10 mice implanted with P388 leukemia cell line.
The test system of assay [21] is Mus musculus. Briefly: Number of survivors of DBA2 mice on 30th day after inoculation with L1210 leukemia cell line intravenously at a dose of 15 mg/kg/day; 0/10. The note with it: route intravenous.
For assay [22], the system named is Mus musculus. Description: Number of survivors on 60th day at dose 12.5 mg/kg/day in 10 mice implanted with P388 leukemia cell line.
For assay [23], the system named is Mus musculus. Description: Number of survivors on 60th day at dose 17.5 mg/kg/day in 9 mice implanted with P388 leukemia cell line.
For assay [24], the system named is Mus musculus. Description: Number of survivors on 30th day at dose 5 mg/kg/day in 10 mice implanted with P388 leukemia cell line.
The test system of assay [25] is Mus musculus. Briefly: Percent increase in life span at dose 10 mg/kg/day in 10 mice implanted with P388 leukemia cell line. An outline of the steps: as §1
For assay [26], the system named is Mus musculus. Description: Number of survivors of DBA2 mice on 60th day after inoculation with L1210 leukemia cell line intravenously at a dose of 15 mg/kg/day; 0/10. The note with it: route intravenous.
Assay [27] relates to Mus musculus. Description: Number of survivors on 60th day at dose 70 mg/kg/day in 10 mice implanted with P388 leukemia cell line. Summed up: as §1
Assay [28] has as its system Mus musculus. Briefly: Percent increase in life span at dose 70 mg/kg/day in 10 mice implanted with P388 leukemia cell line. An outline of the steps:
as §1

In assay [29] the test system is Mus musculus. Briefly: Number of survivors on 60th day at dose 60 mg/kg/day in 10 mice implanted with P388 leukemia cell line; 2/10.
Assay [30] has as its system Mus musculus. Briefly: Percent increase in life span at dose 50 mg/kg/day in 10 mice implanted with P388 leukemia cell line. Summed up: as §1
In assay [31] the test system is Mus musculus. Description: Percent increase in life span at dose 40 mg/kg/day in 10 mice implanted with P388 leukemia cell line. Summed up:
as §1

Assay [32] relates to Mus musculus. Briefly: Number of survivors on 60th day at dose 40 mg/kg/day in 10 mice implanted with P388 leukemia cell line; 1/10.
Assay [33] concerns Mus musculus. Description: Number of survivors on 30th day at dose 60 mg/kg/day in 10 mice implanted with P388 leukemia cell line; 3/10.
Assay [34] has as its system Mus musculus. Description: Number of survivors on 60th day at dose 50 mg/kg/day in 10 mice implanted with P388 leukemia cell line; 0/10.
For assay [35], the system named is Mus musculus. Description: Number of survivors on 30th day at dose 20 mg/kg/day in 10 mice implanted with P388 leukemia cell line; 0/10.
The test system of assay [36] is Mus musculus. Description: Percent increase in life span at dose 60 mg/kg/day in 10 mice implanted with P388 leukemia cell line. Summed up:
as §1

Assay [37] relates to Mus musculus. Description: Number of survivors on 60th day at dose 20 mg/kg/day in 10 mice implanted with P388 leukemia cell line; 0/10.
The test system of assay [38] is Mus musculus. Briefly: Percent increase in life span at dose 20 mg/kg/day in 10 mice implanted with P388 leukemia cell line. An outline of the steps: as §1
In assay [39] the test system is Mus musculus. Description: Number of survivors on 30th day at dose 40 mg/kg/day in 10 mice implanted with P388 leukemia cell line; 1/10.
In assay [40] the test system is Mus musculus. Briefly: Number of survivors on 30th day at dose 70 mg/kg/day in 10 mice implanted with P388 leukemia cell line; 0/10.
Assay [41] deals with Mus musculus. Briefly: Number of survivors on 30th day at dose 50 mg/kg/day in 10 mice implanted with P388 leukemia cell line; 1/10.

For the compound `CCOC(=O)[C@@H](NC(=O)[C@@]1(O)[C@H](O)[C@]2(CC)C=CCN3CC[C@@]4(c5cc([C@@]6(C(=O)OC)C[C@H]7C[N@](CCc8c6[nH]c6ccccc86)C[C@](O)(CC)C7)c(OC)cc5N(C)[C@@]14C)[C@@H]32)C(C)C`, the ILS (commonly how much longer treated animals lived than controls) at 7 mg/kg/day in the assay with Mus musculus [1] was 40%. For the same compound, the Survivors in the assay on Mus musculus [2] is on record as 1; in the assay with Mus musculus [3] it was 0; with Mus musculus [6], 0; with Mus musculus [8], 0; with Mus musculus [10], 2; in the assay with Mus musculus [11], 2. Further, the Survivors is given as 3 in the assay with Mus musculus [12]; 0 with Mus musculus [13]; 2 in the assay on Mus musculus [14]; 0 with Mus musculus [15]; 0 in the assay on Mus musculus [16]; 1 with Mus musculus [19]. Further, the Survivors in the assay on Mus musculus [20], in the assay on Mus musculus [21], with Mus musculus [22], in the assay on Mus musculus [23], in the assay with Mus musculus [24] and in the assay with Mus musculus [26] was 0 in each case. Besides, the ILS at 5 mg/kg/day with Mus musculus [4] was determined as 17.2%. Also, in the assay on Mus musculus [5], the ILS at 14 mg/kg/day was 108%. The compound also came in with an ILS at 4 mg/kg/day with Mus musculus [7] of 13.5%. This compound also showed an ILS at 12.5 mg/kg/day in the assay with Mus musculus [9] of 82.6%. The compound further came in with an ILS at 15 mg/kg/day in the assay with Mus musculus [17] of 67%. The compound further had an ILS at 17.5 mg/kg/day with Mus musculus [18] of 22.2%. Besides, in the assay with Mus musculus [25], the ILS at 10 mg/kg/day is 53.4%.

In the case of `CCOC(=O)[C@H](Cc1ccc(O)cc1)NC(=O)[C@@]1(O)[C@H](O)[C@]2(CC)C=CCN3CC[C@@]4(c5cc([C@@]6(C(=O)OC)C[C@H]7C[N@](CCc8c6[nH]c6ccccc86)C[C@](O)(CC)C7)c(OC)cc5N(C)[C@@]14C)[C@@H]32`, the Survivors in the assay with Mus musculus [27] was 0; in the assay with Mus musculus [29], 2; with Mus musculus [32] it was 1; in the assay on Mus musculus [33], 3; with Mus musculus [34] it was 0; in the assay on Mus musculus [35], 0. Also, the Survivors in the assay on Mus musculus [37] is listed as 0; in the assay with Mus musculus [39], 1; in the assay with Mus musculus [40], 0; with Mus musculus [41], 1. Moreover, the ILS at 70 mg/kg/day in the assay on Mus musculus [28] is 49.5%. This compound returned an ILS at 50 mg/kg/day with Mus musculus [30] of 49.5%. The compound further gave an ILS at 40 mg/kg/day in the assay with Mus musculus [31] of 53.3%. Besides, the ILS at 60 mg/kg/day in the assay with Mus musculus [36] turned out to be 49.5%. The ILS at 20 mg/kg/day with Mus musculus [38] amounted to 29.9%.
